Each block holds one molecule with its values, some of them ahead of it. Activity calls are given as the source filed them. The calls are words filed in the database; no cut-off is given here.
What was measured:
[1] = Partition coefficient, log P of the compound; type: physicochemical; conditions: octanol/water
[2] = molecular target: T1, Ribosomal protein S6 kinase alpha-3 (Homo sapiens, UniProt P51812); assay: Inhibition of recombinant RSK2 (unknown origin) expressed in baculovirus infected Sf9 cells assessed as decrease in substrate phosphorylation using GST-fusion protein containing ERalpha-Ser167 sequence-RLASTND as substrate by chemiluminescence analysis
[3] = molecular target: T1, Ribosomal protein S6 kinase alpha-3; assay: Inhibition of RSK2 in human PMA-stimulated MCF7 cells assessed as decrease in expression of 27kDa protein harboring (Lys/Arg)X(Lys/Arg)XX(pSer/pThr) motif at 25 uM pretreated for 24 hrs prior to PMA addition measured after 20 mins immunoblot analysis; type: cell-based
Method in brief: (§1)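 MCF-7 cells pretreated with inhibitor or vehicle, then stimulated with PMA or treated with DMSO vehicle. Lysates analysed by immunoblotting for eEF2 phosphorylation and other RSK biomarkers. Inhibitor concentrations were 100 μM or 25 μM.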

[4] = molecular target: T1, Ribosomal protein S6 kinase alpha-3; assay: Inhibition of RSK2 in human MCF7 cells assessed as reduction of PMA-induced decrease in EF2 kinase phosphorylation at 25 uM pretreated for 24 hrs prior to PMA addition measured after 20 mins by immunoblot analysis; type: cell-based; method in brief: as §1
MCF-10A = assay: Inhibition of human MCF10A cell proliferation assessed as decrease in ATP content after 48 hrs by CellTiter-GloTM assay; type: cell-based
Method in brief: (§2)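 Compounds added at time 0 to MCF-7 or MCF-10A cells at various concentrations, 25 μM or lower. Proliferation read as ATP content after 48 h of treatment, expressed as fold proliferation as a percentage of vehicle-treated cells. n = 3 in quadruplicate, SD, Student's t test.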

[5] = molecular target: T1, Ribosomal protein S6 kinase alpha-3; assay: Ratio of SL0101 IC50 to compound IC50 for recombinant RSK2 (unknown origin) expressed in baculovirus infected Sf9 cells by chemiluminescence analysis
MCF7 [6] = assay: Inhibition of human MCF7 cell proliferation assessed as decrease in ATP content at 25 uM after 48 hrs by CellTiter-GloTM assay relative to SL0101; type: functional; conditions: MCF7, 48 h; method in brief: as §2
MCF7 [7] = assay: Decrease in cyclin D1 level in human PMA-stimulated MCF7 cells at 25 uM pretreated for 24 hrs prior to PMA addition measured after 20 mins by immunoblot analysis; type: functional, cell-based; method in brief: as §1
[8] = molecular target: T1, Ribosomal protein S6 kinase alpha-3; conditions: MCF7, 100 uM
[9] = molecular target: T1, Ribosomal protein S6 kinase alpha-3; conditions: MCF7, 100 uM; remark: listed apart in the source
[10] = Half life in CD1 mouse at 2.5 mg/kg, ip; type: ADME, organism-based; parameters: dose 2.5 mg/kg, route intraperitoneal; conditions: in vivo
Method in brief: (§3)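 Male CD-1 mice given a single dose, 1 mg/kg iv or 2.5 mg/kg ip, in 1:1:15 Cremophor:EtOH:phosphate-buffered saline carrier. Plasma concentrations measured. AUC extrapolated to infinity and normalized to dose in mg/kg. C0 is maximum plasma concentration extrapolated to t = 0. Cmax is the observed maximum plasma concentration.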

Plasma = assay: Cmax in CD1 mouse plasma at 2.5 mg/kg, ip; type: ADME, organism-based; parameters: dose 2.5 mg/kg, route intraperitoneal; conditions: in vivo; method in brief: as §3
[11] = Half life in CD1 mouse at 1 mg/kg, iv; type: ADME, organism-based; parameters: dose 1 mg/kg, route intravenous; conditions: in vivo; method in brief: as §3
[12] = Initial plasma concentration in CD1 mouse at 1 mg/kg, iv; type: ADME, organism-based; parameters: dose 1 mg/kg, route intravenous; method in brief: as §3
Mus musculus [13] = assay: Dose normalized AUC in CD1 mouse at 2.5 mg/kg, ip; type: ADME, organism-based; parameters: dose 2.5 mg/kg, route intraperitoneal; conditions: in vivo; method in brief: as §3
MCF7 [14] = assay: Decrease in cyclin D1 level in human PMA-stimulated MCF7 cells at 100 uM pretreated for 2 hrs prior to PMA addition measured after 20 mins by immunoblot analysis; type: functional, cell-based; method in brief: as §1
Mus musculus [15] = assay: Dose normalized AUC in CD1 mouse at 1 mg/kg, iv; type: ADME, organism-based; parameters: dose 1 mg/kg, route intravenous; conditions: in vivo; method in brief: as §3

T1 sequence (P51812 whole entry, the tested form may be a part): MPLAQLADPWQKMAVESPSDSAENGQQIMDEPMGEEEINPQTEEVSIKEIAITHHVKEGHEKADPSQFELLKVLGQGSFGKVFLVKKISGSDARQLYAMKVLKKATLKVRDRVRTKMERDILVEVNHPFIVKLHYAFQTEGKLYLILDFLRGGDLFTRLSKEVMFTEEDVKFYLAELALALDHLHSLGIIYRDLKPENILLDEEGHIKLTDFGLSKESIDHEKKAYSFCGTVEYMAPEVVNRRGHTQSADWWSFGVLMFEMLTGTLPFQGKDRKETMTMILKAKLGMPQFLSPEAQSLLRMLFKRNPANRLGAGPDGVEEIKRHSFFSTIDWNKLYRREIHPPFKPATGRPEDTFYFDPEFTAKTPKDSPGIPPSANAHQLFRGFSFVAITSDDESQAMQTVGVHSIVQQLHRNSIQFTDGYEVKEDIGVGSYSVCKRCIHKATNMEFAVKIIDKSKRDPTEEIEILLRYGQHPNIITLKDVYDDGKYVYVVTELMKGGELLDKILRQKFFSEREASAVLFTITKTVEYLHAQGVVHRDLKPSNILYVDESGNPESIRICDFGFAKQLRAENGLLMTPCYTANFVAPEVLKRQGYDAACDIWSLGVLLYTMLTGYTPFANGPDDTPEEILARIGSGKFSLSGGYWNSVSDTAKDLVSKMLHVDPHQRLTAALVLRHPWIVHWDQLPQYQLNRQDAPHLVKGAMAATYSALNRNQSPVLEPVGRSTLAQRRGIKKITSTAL

SMILES: CC(=O)O[C@@H]1[C@@H](OC(C)=O)[C@@H](O)[C@H](Oc2c(-c3ccc(O)cc3)oc3cc(O)cc(O)c3c2=O)O[C@H]1C
logP [1]: 2.11
inhibition [8]: Active
inhibition [9]: Active
half-life [10]: 24 min
Cmax (Plasma): 1851 ng/mL
half-life [11]: 9 min
C0 [12]: 291 ng/mL
AUC/dose (Mus musculus [13]): 1023 ng·kg·h/mL/mg
inhibition (MCF7 [14]): Active
AUC/dose (Mus musculus [15]): 38.7 ng·kg·h/mL/mg

SMILES: CCC[C@@H]1O[C@@H](Oc2c(-c3ccc(O)cc3)oc3cc(O)cc(O)c3c2=O)[C@H](OC(C)=O)[C@H](OC(C)=O)[C@H]1OC(C)=O
logP [1]: 3.87
IC50 [2]: 1.77 µM

SMILES: CCC[C@@H]1O[C@@H](Oc2c(-c3ccc(O)cc3)oc3cc(O)cc(O)c3c2=O)[C@H](OC(C)=O)[C@H](O)[C@H]1OC(C)=O
logP [1]: 3.39
IC50 [2]: 0.62 µM

Further lines, with some results ahead:

logP [1]: 2.2
SMILES: CCC[C@@H]1O[C@@H](Oc2c(-c3ccc(O)cc3)oc3cc(O)cc(O)c3c2=O)[C@H](O)[C@H](O)[C@H]1O

logP [1]: 1.64
IC50 [2]: 1.51 µM
SMILES: CC[C@@H]1O[C@@H](Oc2c(-c3ccc(O)cc3)oc3cc(O)cc(O)c3c2=O)[C@H](O)[C@H](O)[C@H]1O

inhibition [3]: Active
inhibition [4]: Active
logP [1]: 3.17
Ratio IC50 [5]: > 40
SMILES: CCC[C@@H]1O[C@@H](Oc2c(-c3ccc(O)cc3)oc3cc(O)cc(O)c3c2=O)[C@H](O)[C@H](OC(C)=O)[C@H]1OC(C)=O
Activity (MCF-10A): Non-toxic
inhibition at 25 µM (MCF7 [6]): 50%
inhibition (MCF7 [7]): Active

logP [1]: 2.9
IC50 [2]: 1.5 µM
SMILES: CCC[C@@H]1O[C@@H](Oc2c(-c3ccc(O)cc3)oc3cc(O)cc(O)c3c2=O)[C@H](O)[C@H](O)[C@H]1OC(C)=O

logP [1]: 2.41
SMILES: CC(C)C[C@@H]1O[C@@H](Oc2c(-c3ccc(O)cc3)oc3cc(O)cc(O)c3c2=O)[C@H](O)[C@H](O)[C@H]1O
